Experimental data of several laboratories.
Lines come from different studies, so protocols differ.
Cell line: MDA-MB-435
Read-out: cell growth or viability

SMILES | technique | concentration | time | endpoint | value
CCOC(=O)c1[nH]c(Br)c(-c2ccc(OC)c(F)c2)c1Br | SRB | – | – | IC50 | 539 nM
COc1ccc(C(=O)/C=C/c2cccc(Cl)c2)cc1S(N)(=O)=O | SRB | 10 µM | – | inhibition | 86%
COc1cc(Nc2nccc(-c3cnn4nc(OC)ccc34)n2)cc(C(F)(F)F)c1 | ATP luminescence | – | – | IC50 | 130 nM
COc1ccc(C(=O)/C=C/c2ccc3ccccc3c2)cc1S(N)(=O)=O | SRB | 10 µM | – | inhibition | 98%
COc1ccc(N(C)c2nc(C)nc3c2C[C@@H](C)C3)cc1 (racemic) | SRB | – | – | IC50 | 17 nM
COc1ccc(C(=O)/C=C/c2c(F)cccc2Cl)cc1S(N)(=O)=O | SRB | 10 µM | – | inhibition | 93%
CCOC(=O)c1[nH]c(Br)c(-c2ccc3c(c2)OCO3)c1Br | SRB | – | – | IC50 | 1800 nM
COc1cc(-c2ccc(-c3ccc(C(=N)N)nc3)s2)cc(OC)c1OC | SRB | – | – | GI50 | 1620 nM
COc1cccc(Oc2ccccc2NC(=O)CNC(=O)c2cccc3ccccc23)c1 | SRB | – | 48 h | GI50 | 70.8 nM
CCOC(=O)c1[nH]c(Br)c(-c2ccc(OC(F)(F)F)cc2)c1Br | SRB | – | – | IC50 | 1700 nM
COc1ccc(C(=O)/C=C/c2cccc(Br)c2)cc1S(N)(=O)=O | SRB | 10 µM | – | inhibition | 106%
CCOC(=O)c1[nH]c(Br)c(-c2ccc(OC)cc2)c1Br | SRB | – | – | IC50 | 843 nM
O=C1NC(=NCc2cccs2)S/C1=C\c1ccc2ncccc2c1 | – | – | – | IC50 | 6600 nM
